Measurements of several laboratories.
Protocols differ between the studies behind these lines.
Target: Rho-associated protein kinase 1 (ROCK1, Homo sapiens, UniProt Q13464)

CN1CC(Oc2cnc(C#N)cc2-c2ccn3nc(NC(=O)C4CC4)cc3c2)C1 — inhibition (enzyme activity, inhibitor; 1 µM): 0%
C=CC(=O)Nc1cc(Nc2nccc(Nc3cc(Cl)c(F)cc3C(C)(C)O)n2)c(OC)cc1N1CC[C@@H](N(C)C)C1 — inhibition (enzyme activity, inhibitor; 1 µM): 0%
Cc1sc(C(=O)NC2COC2)cc1-n1cc(NC(=O)Nc2c(F)cccc2Cl)cn1 — remaining activity (enzyme activity, inhibitor; 10 µM): 96.8%
Cn1cncc1C1=CN(c2ncnc3[nH]cnc23)CCS1 — inhibition (enzyme activity, inhibitor, radiometric; 2 µM): 88.6%
Nc1ncnc2occ(-c3ccc(NC(=O)Nc4cc(C(F)(F)F)ccc4F)cc3)c12 — remaining signal (cell-free assay, inhibitor; 20 µM): 0.1%
CCS(=O)(=O)c1cc2cc(C[C@](O)(CC(C)(C)c3ccc(F)cc3C(N)=O)C(F)(F)F)[nH]c2cn1 — remaining binding (cell-free assay, competition with immobilised ligand; 1 µM): 84%
CCN(CC)CCNC(=O)c1c(C)[nH]c(/C=C2\C(=O)Nc3ccc(F)cc32)c1C — inhibition (enzyme activity, inhibitor; 0.3 µM): 6%
CC/C(=N\NC(=O)NCc1cccc(O)c1)c1ccc(O)c(C)c1O — inhibition (enzyme activity, inhibitor; 0.1 µM): 65.5%
CC(C)(C)c1nc2c(s1)c1nc(N)ncc1c1ccc(NS(=O)(=O)c3c(F)cccc3F)c(F)c12 — remaining activity (enzyme activity, inhibitor, radiometric; 1 µM): 98%
COc1cc(Cl)c(C(=O)N[C@@H](CN[C@H]2CC[C@@H](N)CC2)Cc2ccc(C#N)cc2)cc1-c1ccc(CN[C@H](C)c2ccc(C)cc2)o1 — remaining activity (enzyme activity, inhibitor; 1 µM): 105%
C[C@@H](c1cccc(C#N)c1)n1cc(Cl)cc(C(N)=O)c1=N — remaining binding (cell-free assay, competition with immobilised ligand; 1 µM): 71%
CNC(=O)c1cc(Oc2ccc(NC(=O)Nc3ccc(Cl)c(C(F)(F)F)c3)cc2)ccn1 — inhibition (enzyme activity, inhibitor; 10 µM): 8%
CSc1nc(C)c(-c2ccnc(Nc3ccc(N4CCOCC4)cc3)c2)[nH]1 — inhibition (enzyme activity, inhibitor; 10 µM): -4.2%
CNc1cc(Oc2cc(C(=O)Nc3cc(N4CCN(C)CC4)cc(C(F)(F)F)c3)ccc2C)ncn1 — inhibition (target engagement in cells, inhibitor, chemoproteomics; Huh-7; 1 µM): -28.8%
CN(c1ccnc(CNc2nc(Nc3ccc4c(c3)CC(=O)N4)ncc2C(F)(F)F)n1)S(C)(=O)=O — remaining binding (cell-free assay, competition with immobilised ligand; 1 µM): 49%
Cc1ccc(Nc2nccc(N(C)c3ccc4c(C)n(C)nc4c3)n2)cc1S(N)(=O)=O — inhibition (enzyme activity, inhibitor; 10 µM): 18%
c1ccc(N2CCN(Cc3nc4ccccc4[nH]3)CC2)nc1 — remaining binding (binding, competition with immobilised ligand; 1 µM): 100%
N#CCCc1ccc2c(c1)-c1[nH]c3ccc([N+](=O)[O-])cc3c1CC(=O)N2 — remaining signal (cell-free assay; 0.5 µM): 38.9%
CN(C)C1CCN(CC#Cc2nn(C3CCCC3)c3nc(NCc4ccccc4)ncc23)C1 (stereo not drawn) — inhibition (enzyme activity, inhibitor, FRET; 0.1 µM): -5%
C[S+]([O-])c1ccc(-c2nc(-c3ccncc3)c(-c3ccc(F)cc3)[nH]2)cc1 (stereo not drawn) — remaining signal (cell-free assay; 0.5 µM): 102%
C[C@@H]1CN(c2cc(-c3nn(C)c4ccc(OC5(C)CC5)cc34)ncn2)C[C@H](C)O1 — remaining binding (cell-free assay, competition with immobilised ligand; 1 µM): 100%
CC(C)c1ccc(NC(=O)c2cccs2)c(-c2nc3ccccc3[nH]c2=O)c1 — activity vs control (enzyme activity, inhibitor; 1 µM): 122%
CN(C)CC#Cc1ccc(OCCCc2sc(N3CCc4cccc(C(=O)Nc5nc6ccccc6s5)c4C3)nc2C(=O)O)c(F)c1 — remaining binding (cell-free assay, competition with immobilised ligand; 1 µM): 100%
COc1cc2ncnc(Nc3ccc(Oc4ccccc4)cc3C)c2cc1OC — inhibition (enzyme activity, inhibitor; 1 µM): 1%
O=c1nc(-c2ccccn2)sc2ccccc12 — remaining binding (binding, competition with immobilised ligand; 1 µM): 100%
Cc1cnc(NC2CCOCC2)nc1-n1cnc(C(=O)NC(CN)c2cc(F)cc(Cl)c2)c1 (stereo not drawn) — remaining activity (enzyme activity, inhibitor, radiometric; 1 µM): 62%
c1ccc(CNc2nc(N3CCOc4ccccc43)nc3c2CCCC3)cc1 — inhibition (target engagement in cells, inhibitor, chemoproteomics; 20 mM): 3.9%
Cc1nc(N2CC[C@@H](O)C2)ncc1-c1cc(C(F)(F)F)cc2[nH]ncc12 — remaining binding (binding, competition with immobilised ligand; 1 µM): 91%
O=C(Nc1cnn(-c2csc(C(=O)NC3COC3)c2)c1)Nc1ccccc1Cl — remaining activity (enzyme activity, inhibitor; 5 µM): 109%
O=C1NC(=O)c2cc(Nc3ccc(F)cc3)c(Nc3ccc(F)cc3)cc21 — remaining signal (cell-free assay; 0.5 µM): 96.7%
